ChEMBL document CHEMBL1926577, “Novel 1,3,4-heterodiazole analogues: synthesis and in-vitro antitumor activity” (2012)

Experiments:
Format in all cases: functional
[1] = system: HCT-116; test: Growth inhibition of human HCT116 cells at 10 uM after 48 hrs by coulter counter method; details: HCT-116, 48 h, read-out: GI
Procedure, shortened: (§1)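 NCI 60-cell-line panel, single dose. Compound dissolved first in DMSO, then diluted in phosphate-buffered saline so that every final dilution held under 1% DMSO. Duplicate wells received cells at 6 × 10⁴ cells/ml. Controls held PBS/DMSO at the same dilution. Plates were incubated 48 h at 37 °C under 5% CO₂. Cells were then diluted 10-fold in saline and counted on a Coulter counter, with counts corrected for the dilution. Results are given as percent growth inhibition.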

[2] = system: K562; test: Growth inhibition of human K562 cells at 10 uM after 48 hrs by coulter counter method; details: K562, 48 h, read-out: GI; procedure, shortened: as §1
[3] = system: SK-MEL-2; test: Growth inhibition of human SK-MEL-2 cells at 10 uM after 48 hrs by coulter counter method; details: SK-MEL-2, 48 h, read-out: GI; procedure, shortened: as §1
[4] = system: UO-31; test: Growth inhibition of human UO31 cells at 10 uM after 48 hrs by coulter counter method; details: UO-31, 48 h, read-out: GI; procedure, shortened: as §1
[5] = system: HT-29; test: Growth inhibition of human HT-29 cells at 10 uM after 48 hrs by coulter counter method; details: HT-29, 48 h, read-out: GI; procedure, shortened: as §1
[6] = system: MDA-MB-468; test: Growth inhibition of human MDA-MB-468 cells at 10 uM after 48 hrs by coulter counter method; details: MDA-MB-468, 48 h, read-out: GI; procedure, shortened: as §1
[7] = system: NCI-H226; test: Growth inhibition of human NCI-H226 cells at 10 uM after 48 hrs by coulter counter method; details: NCI-H226, 48 h, read-out: GI; procedure, shortened: as §1
[8] = system: SK-MEL-5; test: Growth inhibition of human SK-MEL-5 cells at 10 uM after 48 hrs by coulter counter method; details: SK-MEL-5, 48 h, read-out: GI; procedure, shortened: as §1
[9] = system: RPMI-8226; test: Growth inhibition of human RPMI8226 cells at 10 uM after 48 hrs by coulter counter method; details: RPMI-8226, 48 h, read-out: GI; procedure, shortened: as §1
[10] = system: NCI/ADR-RES; test: Growth inhibition of human NCI/ADR-RES cells at 10 uM after 48 hrs by coulter counter method; details: read-out: GI; procedure, shortened: as §1
[11] = system: A498; test: Growth inhibition of human A498 cells at 10 uM after 48 hrs by coulter counter method; details: A498, 48 h, read-out: GI; procedure, shortened: as §1
[12] = system: CCRF-CEM; test: Growth inhibition of human CCRF-CEM cells at 10 uM after 48 hrs by coulter counter method; details: read-out: GI; procedure, shortened: as §1
[13] = system: SNB-19; test: Growth inhibition of human SNB19 cells at 10 uM after 48 hrs by coulter counter method; details: SNB-19, 48 h, read-out: GI; procedure, shortened: as §1
[14] = system: M14; test: Growth inhibition of human M14 cells at 10 uM after 48 hrs by coulter counter method; details: M14, 48 h, read-out: GI; procedure, shortened: as §1
[15] = system: LOX IMVI; test: Growth inhibition of human LOXIMVI cells at 10 uM after 48 hrs by coulter counter method; details: read-out: GI; procedure, shortened: as §1
[16] = system: SNB-75; test: Growth inhibition of human SNB75 cells at 10 uM after 48 hrs by coulter counter method; details: SNB-75, 48 h, read-out: GI; procedure, shortened: as §1
[17] = system: HL-60(TB); test: Growth inhibition of human HL-60(TB) cells at 10 uM after 48 hrs by coulter counter method; details: HL-60, 48 h, read-out: GI
Procedure, shortened: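 Single-dose screen on the NCI 60-line panel (leukemia subpanel). Compound is dissolved in DMSO and diluted in PBS, with final DMSO below 1%. Duplicate wells hold 6 × 10⁴ cells/ml at 37 °C, 5% CO₂, for 48 h. Cells are counted by Coulter counter after 10-fold saline dilution. Read-out is percent growth versus PBS/DMSO controls, expressed as % growth inhibition.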

[18] = system: ACHN; test: Growth inhibition of human ACHN cells at 10 uM after 48 hrs by coulter counter method; details: read-out: GI; procedure, shortened: as §1
[19] = system: OVCAR-8; test: Growth inhibition of human OVCAR8 cells at 10 uM after 48 hrs by coulter counter method; details: OVCAR-8, 48 h, read-out: GI; procedure, shortened: as §1
[20] = system: U-251; test: Growth inhibition of human U251 cells at 10 uM after 48 hrs by coulter counter method; details: U-251, 48 h, read-out: GI; procedure, shortened: as §1
[21] = system: EKVX; test: Growth inhibition of human EKVX cells at 10 uM after 48 hrs by coulter counter method; details: read-out: GI; procedure, shortened: as §1
[22] = system: SF-295; test: Growth inhibition of human SF295 cells at 10 uM after 48 hrs by coulter counter method; details: SF-295, 48 h, read-out: GI; procedure, shortened: as §1
[23] = system: IGROV-1; test: Growth inhibition of human IGROV1 cells at 10 uM after 48 hrs by coulter counter method; details: IGROV-1, 48 h, read-out: GI; procedure, shortened: as §1
[24] = system: NCI-H322M; test: Growth inhibition of human NCI-H322M cells at 10 uM after 48 hrs by coulter counter method; details: read-out: GI; procedure, shortened: as §1
[25] = system: MDA-MB-435; test: Growth inhibition of human MDA-MB-435 cells at 10 uM after 48 hrs by coulter counter method; details: MDA-MB-435, 48 h, read-out: GI; procedure, shortened: as §1
[26] = system: UACC-257; test: Growth inhibition of human UACC257 cells at 10 uM after 48 hrs by coulter counter method; details: UACC-257, 48 h, read-out: GI; procedure, shortened: as §1
[27] = system: NCI-H23; test: Growth inhibition of human NCI-H23 cells at 10 uM after 48 hrs by coulter counter method; details: NCI-H23, 48 h, read-out: GI; procedure, shortened: as §1
[28] = system: KM12; test: Growth inhibition of human KM12 cells at 10 uM after 48 hrs by coulter counter method; details: KM12, 48 h, read-out: GI; procedure, shortened: as §1
[29] = system: CAKI-1; test: Growth inhibition of human Caki1 cells at 10 uM after 48 hrs by coulter counter method; details: CAKI-1, 48 h, read-out: GI; procedure, shortened: as §1
[30] = system: TK-10; test: Growth inhibition of human TK10 cells at 10 uM after 48 hrs by coulter counter method; details: TK-10, 48 h, read-out: GI; procedure, shortened: as §1
[31] = system: UACC-62; test: Growth inhibition of human UACC62 cells at 10 uM after 48 hrs by coulter counter method; details: UACC-62, 48 h, read-out: GI; procedure, shortened: as §1
[32] = system: HCT-15; test: Growth inhibition of human HCT15 cells at 10 uM after 48 hrs by coulter counter method; details: HCT-15, 48 h, read-out: GI; procedure, shortened: as §1
[33] = system: A549; test: Growth inhibition of human A549 cells at 10 uM after 48 hrs by coulter counter method; details: A549, 48 h, read-out: GI; procedure, shortened: as §1
[34] = system: SN12C; test: Growth inhibition of human SN12C cells at 10 uM after 48 hrs by coulter counter method; details: read-out: GI; procedure, shortened: as §1
[35] = system: T47D; test: Growth inhibition of human T47D cells at 10 uM after 48 hrs by coulter counter method; details: read-out: GI; procedure, shortened: as §1
[36] = system: SK-MEL-28; test: Growth inhibition of human SK-MEL-28 cells at 10 uM after 48 hrs by coulter counter method; details: SK-MEL-28, 48 h, read-out: GI; procedure, shortened: as §1
[37] = system: MOLT-4; test: Growth inhibition of human MOLT4 cells at 10 uM after 48 hrs by coulter counter method; details: MOLT-4, 48 h, read-out: GI; procedure, shortened: as §1
[38] = system: MCF7; test: Growth inhibition of human MCF7 cells at 10 uM after 48 hrs by coulter counter method; details: MCF7, 48 h, read-out: GI; procedure, shortened: as §1
[39] = system: PC-3; test: Growth inhibition of human PC3 cells at 10 uM after 48 hrs by coulter counter method; details: PC-3, 48 h, read-out: GI; procedure, shortened: as §1
[40] = system: NCI-H522; test: Growth inhibition of human NCI-H522 cells at 10 uM after 48 hrs by coulter counter method; details: NCI-H522, 48 h, read-out: GI; procedure, shortened: as §1
[41] = system: Malme-3M; test: Growth inhibition of human MALME-3M cells at 10 uM after 48 hrs by coulter counter method; details: read-out: GI; procedure, shortened: as §1
[42] = system: BT-549; test: Growth inhibition of human BT549 cells at 10 uM after 48 hrs by coulter counter method; details: BT-549, 48 h, read-out: GI; procedure, shortened: as §1
[43] = system: SF-268; test: Growth inhibition of human SF268 cells at 10 uM after 48 hrs by coulter counter method; details: SF-268, 48 h, read-out: GI; procedure, shortened: as §1
[44] = system: 786-0; test: Growth inhibition of human 786-0 cells at 10 uM after 48 hrs by coulter counter method; details: 786-0, 48 h, read-out: GI; procedure, shortened: as §1
[45] = system: SR; test: Growth inhibition of human SR cells at 10 uM after 48 hrs by coulter counter method; details: read-out: GI; procedure, shortened: as §1

## O=C1CN2N=C(c3ccccc3)OC2=N1
[1]
  inhibition of growth at 10 µM: < 10%
[2]
  inhibition of growth at 10 µM: < 10%
[3]
  inhibition of growth at 10 µM: < 10%
[4]
  inhibition of growth at 10 µM: 20.4%
[5]
  inhibition of growth at 10 µM: < 10%
[6]
  inhibition of growth at 10 µM: < 10%
[7]
  inhibition of growth at 10 µM: < 10%
[8]
  inhibition of growth at 10 µM: < 10%
[9]
  inhibition of growth at 10 µM: < 10%
[10]
  inhibition of growth at 10 µM: < 10%
[11]
  inhibition of growth at 10 µM: 10.9%
[12]
  inhibition of growth at 10 µM: < 10%
[13]
  inhibition of growth at 10 µM: < 10%
[14]
  inhibition of growth at 10 µM: < 10%
[15]
  inhibition of growth at 10 µM: < 10%
[16]
  inhibition of growth at 10 µM: < 10%
[17]
  inhibition of growth at 10 µM: < 10%
[18]
  inhibition of growth at 10 µM: < 10%
[19]
  inhibition of growth at 10 µM: < 10%
[20]
  inhibition of growth at 10 µM: < 10%
[21]
  inhibition of growth at 10 µM: < 10%
[22]
  inhibition of growth at 10 µM: 14.7%
[23]
  inhibition of growth at 10 µM: < 10%
[24]
  inhibition of growth at 10 µM: < 10%
[25]
  inhibition of growth at 10 µM: < 10%
[26]
  inhibition of growth at 10 µM: < 10%
[27]
  inhibition of growth at 10 µM: < 10%
[28]
  inhibition of growth at 10 µM: < 10%
[29]
  inhibition of growth at 10 µM: 21.2%
[30]
  inhibition of growth at 10 µM: < 10%
[31]
  inhibition of growth at 10 µM: < 10%
[32]
  inhibition of growth at 10 µM: < 10%
[33]
  inhibition of growth at 10 µM: < 10%
[34]
  inhibition of growth at 10 µM: < 10%
[35]
  inhibition of growth at 10 µM: < 10%
[36]
  inhibition of growth at 10 µM: < 10%
[37]
  inhibition of growth at 10 µM: < 10%
[38]
  inhibition of growth at 10 µM: < 10%
[39]
  inhibition of growth at 10 µM: < 10%
[40]
  inhibition of growth at 10 µM: < 10%
[41]
  inhibition of growth at 10 µM: < 10%
[42]
  inhibition of growth at 10 µM: < 10%
[43]
  inhibition of growth at 10 µM: < 10%
[44]
  inhibition of growth at 10 µM: < 10%
[45]
  inhibition of growth at 10 µM: < 10%
